Experimental findings from ChEMBL document CHEMBL1132964, “Selective ET(A) antagonists. 5. Discovery and structure-activity relationships of phenoxyphenylacetic acid derivatives” (J Med Chem, 2000) are described below.

Values after ≈ are worked out from the molar mass of the structure shown. Values joined by “and” are separate entries in the source; they are usually repeats but may differ in a detail not shown here. Equal entries are not always repeated. Active and inactive are the calls of the source. No cut-off for these calls is given here.

In one data set the target is T1, Endothelin-1 receptor (Rattus norvegicus, UniProt P26684).
T1 sequence (P26684 whole entry): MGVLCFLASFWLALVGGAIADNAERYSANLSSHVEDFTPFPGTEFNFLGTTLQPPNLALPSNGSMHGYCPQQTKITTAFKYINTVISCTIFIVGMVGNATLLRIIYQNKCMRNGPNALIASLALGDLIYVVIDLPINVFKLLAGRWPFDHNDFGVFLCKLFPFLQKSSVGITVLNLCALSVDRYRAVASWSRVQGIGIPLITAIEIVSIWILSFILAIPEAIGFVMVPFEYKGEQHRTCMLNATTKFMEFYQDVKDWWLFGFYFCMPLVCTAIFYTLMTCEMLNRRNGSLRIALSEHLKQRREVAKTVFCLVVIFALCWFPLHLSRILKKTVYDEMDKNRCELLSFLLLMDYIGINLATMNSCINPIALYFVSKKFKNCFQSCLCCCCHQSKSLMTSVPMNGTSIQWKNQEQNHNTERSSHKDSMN
Briefly: In vitro ability to antagonise the binding of [125I]ET1 to the rat aortic A10 cell membrane endothelin A receptor. It is filed as cell membranes.

A further data set is filed under the species Rattus norvegicus. Description: Tested for inhibition of ET-1 induced contraction against isolated Rat aortic rings denuded of the endothelium. It is filed as functional, Aorta. The method, boiled down: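 Endothelium-denuded rat aortic rings contracted by ET-1. Tested compound at increasing concentrations, with ET-1 dose-response curves run in its presence. Antagonism expressed as pKb from the rightward shift of the ET-1 curve. Determinations in duplicate, with 95% confidence limits.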

The nature of data set [1]: Oral bioavailability in rat (Sprague-Dawley) (male) (dose 10 mg/kg). It is filed as ADME, organism-based. The conditions noted are these: in vivo. The procedure, abridged: (§1)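 Single 10 mg/kg oral dose to male Sprague-Dawley rats or male Beagle dogs. Plasma Cpmax (µg/mL), Tmax (h), t1/2 (h) and bioavailability (%) derived from the plasma profile.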
Data set [2] can be described thus: Tested for half life in male Sprague-Dawley rats dosed at 10 mg/kg orally. Also on record: dose 10 mg/kg, route oral. The following applies: rat, in vivo, po. It is filed as ADME, organism-based. The procedure, abridged: as §1
A short description of data set [3]: Maximal plasma concentration in male Sprague-Dawley rats at 10 mg/kg oral dose. It is filed as ADME, organism-based. Also on record: dose 10 mg/kg, route oral. The conditions noted are these: rat. The procedure, abridged: as §1
Data set [4] can be described thus: Tested for Tmax in male Sprague-Dawley rats dosed at 10 mg/kg orally. It is filed as ADME, organism-based. Also on record: dose 10 mg/kg, route oral. The conditions noted are these: rat, in vivo, po. The procedure, abridged:
as §1

Data set [5] deals with Endothelin receptor type A (Rattus norvegicus). Description: Activity against Endothelin A receptor in pithed rats after intravenous administration at 25 umol/kg.
The nature of data set [6]: Tested for half life in male Beagle dogs dosed at 10 mg/kg orally. The format is ADME, organism-based, Canis lupus familiaris. Also on record: dose 10 mg/kg, route oral. The conditions noted are these: dog, in vivo, po. The method, boiled down:
as §1

A short description of data set [7]: Measured solubility. The format is ADME, organism-based, Rattus norvegicus.
Data set [8] can be described thus: Maximal plasma concentration in male Beagle dogs at 10 mg/kg oral dose. Also on record: dose 10 mg/kg, route oral. The following applies: dog. The format is ADME, organism-based, Canis lupus familiaris. The procedure, abridged: as §1
Data set [9] can be described thus: Tested for Tmax in male Beagle dogs dosed at 10 mg/kg orally. Also on record: dose 10 mg/kg, route oral. The following applies: dog, in vivo, po. The format is ADME, organism-based, Canis lupus familiaris. The procedure, abridged: as §1
A short description of data set [10]: Tested for bioavailability in male Beagle dogs dosed at 10 mg/kg orally. The format is ADME, organism-based, Canis lupus familiaris. The conditions noted are these: dog, in vivo, po, read-out: Bioavailabiility. The method, boiled down: as §1
Data set [11] deals with Endothelin receptor type A (Rattus norvegicus). Description: Inhibition of Endothelin A receptor in pithed rats 1.5 hour after oral administration at 75 uM/kg.
The test system is the same in data set [12]. Description: Inhibition of Endothelin A receptor in pithed rats 3 hour after oral administration at 75 umol/kg.

For orientation: IC50 means the concentration that inhibits the measured activity by half. Lower therefore signals greater potency in that assay. By pKb is commonly meant the negative decadic logarithm of the Kb, by convention in mol/L. For the compound `Cc1ccccc1C(Oc1cc(OCc2ccc3c(c2)OCO3)ccc1C#N)C(=O)O` (centres undefined) [listing 1 of 2 here], the IC50 on Endothelin-1 receptor was determined as 12 nM. In the data set listed under Rattus norvegicus, the pKb turned out to be 7.9.

In the case of `Cc1ccccc1C(Oc1cc(OCc2ccncc2)ccc1C#N)C(=O)O` (centres undefined), the IC50 at Endothelin-1 receptor was 9 nM. The compound further returned a pKb in the data set listed under Rattus norvegicus of 7.6.

As for `N#Cc1ccc(OCc2ccsc2)cc1OC(C(=O)O)c1cccc(Cl)c1` (centres undefined), at Endothelin-1 receptor, the IC50 was 98 nM.

On to `Cc1ccccc1[C@H](Oc1cc(OCc2ccc3c(c2)OCO3)ccc1C#N)C(=O)O`, for which, on Endothelin-1 receptor, the IC50 was 6 nM.

A word on the half-life: it is how long it takes for the measured level to halve. The low end stands for fast loss, the high end for slow loss. One may read the Cmax as the maximum level reached in the sampled fluid or tissue. What is called Tmax is the time at which the peak concentration occurs. As to `Cc1ccccc1C(Oc1cc(OCc2ccncc2)ccc1C#N)C(=O)[O-].[Na+]` (centres undefined), the bioavailability in data set [1] worked out at 9%. For the same compound, in data set [2], the half-life is 0.2 h. Moreover, in data set [3], the Cmax was found to be 290 ng/mL. In data set [4], the Tmax amounted to 2 h. The compound further showed an IC50 on Endothelin-1 receptor of 5 nM.

As to `N#Cc1ccc(OCc2ccsc2)cc1OC(C(=O)O)c1ccccc1` (centres undefined), the IC50 on Endothelin-1 receptor was 70 nM. Moreover, in the data set filed under Rattus norvegicus, the pKb was 7.24.

As to `N#Cc1ccc(OCc2ccc3c(c2)OCO3)cc1OC(C(=O)O)c1ccccc1C(F)(F)F` (centres undefined), on Endothelin-1 receptor, the IC50 turned out to be 16 nM. For the same compound, the pKb in the data set listed under Rattus norvegicus amounted to 7.4. In [5], this compound came in with an Activity of 9 µM/kg.

`Cc1ccccc1C(Oc1cc(OCc2ccccc2)ccc1C#N)C(=O)O` (centres undefined) had an IC50 at Endothelin-1 receptor of 49 nM.

With `Cc1ccccc1C(Oc1cc(OCc2ccoc2)ccc1C#N)C(=O)O` (centres undefined), on Endothelin-1 receptor, the IC50 turned out to be 68 nM.

For the compound `Cc1ccccc1C(Oc1cc(OCc2ccnc(F)c2)ccc1C#N)C(=O)O` (centres undefined), the IC50 on Endothelin-1 receptor was 23 nM.

The term solubility denotes the concentration that dissolves in the medium under given conditions. A higher solubility goes with a readily soluble substance. `Cc1ccccc1C(Oc1cc(OCc2ccc3c(c2)OCO3)ccc1C#N)C(=O)[O-].[Na+]` (centres undefined): the bioavailability in data set [1] amounted to 84%; in data set [10], 89%. The results for the half-life in [6] and in data set [2] were 7.4 h and 2.8 h, respectively. The compound also displayed a solubility in [7] above 20000 µg/mL. The Cmax in data set [8] worked out at 30100 ng/mL; in data set [3], 5900 ng/mL. Further, the Tmax in data set [9] was 0.5 h; in data set [4], 1 h. In addition, the IC50 on Endothelin-1 receptor was 7 nM. In the data set listed under Rattus norvegicus, this compound registered a pKb of 8.1.

The compound `N#Cc1ccc(OCc2ccncc2)cc1OC(C(=O)O)c1ccsc1` (centres undefined) gave an IC50 on Endothelin-1 receptor of 630 nM.

`Cc1ccccc1C(Oc1cc(OCc2ccsn2)ccc1C#N)C(=O)O` (centres undefined): the IC50 at Endothelin-1 receptor stood at 220 nM.

As to `Cc1ccccc1C(Oc1cc(OCc2ccc3c(c2)OCO3)ccc1C#N)C(=O)O` (centres undefined) [listing 2 of 2 here], the Activity in [11] was 26 µM/kg and 34 µM/kg; in [5], 23 µM/kg and 45 µM/kg.

`Cc1ccccc1C(Oc1cc(OCc2cccnc2)ccc1C#N)C(=O)O` (centres undefined) returned an IC50 on Endothelin-1 receptor of 30 nM.

With `N#Cc1ccc(OCc2ccc3c(c2)OCO3)cc1OC(C(=O)O)c1ccccc1Cl` (centres undefined), the bioavailability in data set [1] was found to be 76%. The compound also showed a half-life in data set [2] of 6.3 h. Further, the concentration in solution in data set [7] (solubility) was 1680 µg/mL (≈ 3.84 mM). For the same compound, the peak level in data set [3] (Cmax) was 22000 ng/mL. The time to peak (Tmax) in data set [4] came out at 1 h. Besides, the IC50 at Endothelin-1 receptor came to 14 nM. This compound also showed a pKb in the data set listed under Rattus norvegicus of 8. Moreover, the Activity in data set [11] is 19 µM/kg; in data set [12], 10 µM/kg; in data set [5], 13.8 µM/kg.

For `N#Cc1ccc(OCc2ccsc2)cc1OC(C(=O)O)c1ccc(Cl)cc1` (centres undefined), the IC50 at Endothelin-1 receptor is 504 nM.

Compound `N#Cc1ccc(OCc2ccsc2)cc1OC(C(=O)O)c1ccccc1F` (centres undefined) displayed an IC50 on Endothelin-1 receptor of 22 nM.

In the case of `Cc1ccccc1C(Oc1cc(OCc2ccsc2)ccc1C#N)C(=O)O` (centres undefined), at Endothelin-1 receptor, the IC50 is 20 nM. In the data set listed under Rattus norvegicus, this compound returned a negative logarithm of the Kb (pKb) of 7.9.

In turn, `N#Cc1ccc(OCc2ccnnc2)cc1OC(C(=O)O)c1ccccc1Cl` (centres undefined) registered an IC50 at Endothelin-1 receptor of 44 nM.

For the compound `N#Cc1ccc(OCc2ccc3c(c2)OCO3)cc1OC(C(=O)O)c1ccccc1` (centres undefined), at Endothelin-1 receptor, the IC50 is 41 nM. In the data set listed under Rattus norvegicus, the pKb was determined as 7.4. This compound returned an Activity in [5] of 7.6 µM/kg.

The compound `Cc1ccccc1C(Oc1cc(OCc2c(C)cccc2C)ccc1C#N)C(=O)O` (centres undefined) came in with an IC50 on Endothelin-1 receptor of 857 nM.

For `COc1ccccc1C(Oc1cc(OCc2ccsc2)ccc1C#N)C(=O)O` (centres undefined), the concentration for half-maximal inhibition (IC50) at Endothelin-1 receptor came to 529 nM.

For the compound `N#Cc1ccc(OCc2ccsc2)cc1OC(C(=O)O)c1ccccc1Br` (centres undefined), the IC50 at Endothelin-1 receptor was determined as 51 nM.

In the case of `N#Cc1ccc(OCc2ccsc2)cc1OC(C(=O)O)c1ccccc1Cl` (centres undefined), in [1], the bioavailability was 129%. The compound also had a half-life in data set [2] of 5 h. For the same compound, the concentration in solution in [7] (solubility) was 1190 µg/mL (≈ 2.98 mM). The same compound registered a Cmax in [3] of 62000 ng/mL. Moreover, the Tmax in data set [4] was found to be 0.5 h. For the same compound, on Endothelin-1 receptor, the IC50 was determined as 17 nM. Moreover, in the data set listed under Rattus norvegicus, the pKb was found to be 7.76.

`Cc1ccccc1C(Oc1cc(OCc2ccc3c(c2)OCCO3)ccc1C#N)C(=O)O` (centres undefined) had an IC50 at Endothelin-1 receptor of 1500 nM.

`Cc1ccccc1[C@H](Oc1cc(OCc2ccncc2)ccc1C#N)C(=O)O` returned a concentration for half-maximal inhibition (IC50) at Endothelin-1 receptor of 5 nM. Besides, the pKb in the data set filed under Rattus norvegicus is on record as 8.3.

For the compound `N#Cc1ccc(OCc2ccc3ncoc3c2)cc1OC(C(=O)O)c1ccccc1Cl` (centres undefined), the IC50 at Endothelin-1 receptor was 9 nM. Also, in the data set listed under Rattus norvegicus, the pKb worked out at 7.5.

At Endothelin-1 receptor, `N#Cc1ccc(OCc2ccncc2)cc1OC(C(=O)O)c1ccccc1Cl` (centres undefined) came in with a half-inhibitory concentration (IC50) of 6 nM. For the same compound, in the data set listed under Rattus norvegicus, the pKb is reported as 7.7. Moreover, the Activity in [11] was 2.7 µM/kg; in data set [12] it was 1.7 µM/kg; in data set [5], 46.8 µM/kg.

Take `Cc1ccccc1C(Oc1cc(OCc2ccc3ocnc3c2)ccc1C#N)C(=O)O` (centres undefined): the IC50 at Endothelin-1 receptor is 75 nM.

With `Cc1ccccc1C(Oc1cc(OCc2ccc3ncoc3c2)ccc1C#N)C(=O)O` (centres undefined), the IC50 on Endothelin-1 receptor was 6 nM. The compound also showed a pKb in the data set filed under Rattus norvegicus of 7.8. For the same compound, the outcome in [11] was inactive. In addition, the figures for the Activity in data set [12] and in data set [5] were 3.1 µM/kg and 63 µM/kg, respectively.

As for `COc1cc(COc2ccc(C#N)c(OC(C(=O)O)c3ccccc3C)c2)cc(OC)c1OC` (centres undefined), the IC50 at Endothelin-1 receptor was above 3000 nM.

Turning to `N#Cc1ccc(OCc2ccsc2)cc1OC(C(=O)O)c1ccoc1` (centres undefined), the IC50 on Endothelin-1 receptor turned out to be 2850 nM.

Compound `N#Cc1ccc(OCc2ccsc2)cc1OC(C(=O)O)c1ccccc1C(F)(F)F` (centres undefined) had an IC50 at Endothelin-1 receptor of 53 nM.

For the compound `Cc1ccccc1C(Oc1cc(OCc2ccccn2)ccc1C#N)C(=O)O` (centres undefined), on Endothelin-1 receptor, the half-inhibitory concentration (IC50) was above 3000 nM.

`Cc1ccccc1C(Oc1cc(OCc2cncs2)ccc1C#N)C(=O)O` (centres undefined) returned an IC50 on Endothelin-1 receptor of 30 nM.
